# FN deposition inh: fibronectin deposition inhibition. AH1F fibroblasts, Alexa488-fibronectin deposition fluorescence, overnight. inhibition, % at 12.6 µM. hit rate 0.086% among 350,000. AID 743247;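 active = mean inhibition across replicates of 30% or more, regardless of how many single replicates reach that level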;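 also: positive control wells lacked labelled fibronectin entirely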
#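 Test system: AH1F fibroblast monolayer depositing Alexa488-labelled fibronectin into matrix. Input: 10000 cells per well. Technique: fluorescence, ex 485 nm, em 525 nm. Buffer or medium: DMEM plus 2% serum, read in PBS. Timing: 1 h cell adhesion before compound, then overnight fibronectin incubation. Compound: single dose, pinned. Read-out basis: inhibition from reduced deposited-fibronectin fluorescence.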
# miR122 inh: blocks miR-122 activity in Huh7 sensor cells | Huh7 miR-122 Renilla luciferase sensor, 48 h; neutral wells = 0, positive control = 100 | activation (reporter increase), % at 12.5 µM | hit rate 0.3% among 340,000;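 active = mean replicate activation score at least 90 and every replicate individually at or above 90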;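 also: higher luciferase means less miR-122 activity so hits act as miR-122 inhibitors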
# HIV Env fusion: inhibitors of HIV Env-mediated cell fusion | hit rate 1.1% among 360,000 | inhibition, % at 12.3 µM | HeLa-JRFL Env/CEM21 cell fusion, luciferase | AID 651610;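 active = mean replicate inhibition score of at least 50 and every replicate individually at or above 50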;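 also: 0% = plate neutral controls and 100% = maraviroc near 300 nM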
# Vif inh: blocks HIV Vif function | HEK293T cells, Vif self-association by quenched fluorescence, imaging, 24 h | hit rate 0.35% among 340,000 | inhibition, % at 7.49 µM; in the data active = inhibition above about 50%, passing the limit was not always enough
# S100A4 MyoIIA: inhibitors of human S100A4 binding to myosin IIA peptide | hit rate 0.14% among 360,000 | P26447 | S100A4/TAMRA-MyoIIA peptide fluorescence polarization | inhibition, % at 10.7 µM;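 active = mean inhibition of at least 70% across replicates, with every replicate also reaching that level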
# Target sequence (P26447 whole entry, looked up): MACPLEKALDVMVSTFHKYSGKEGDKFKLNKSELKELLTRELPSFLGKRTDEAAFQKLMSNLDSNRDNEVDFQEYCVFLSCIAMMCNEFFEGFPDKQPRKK
#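 Material: S100A4 monomer protein / Buffer or medium: 50 mM HEPES pH 7.2, 10 mM CaCl2, 100 mM KCl / Times: 5 min incubation before reading / Benchmarks: neutral control DMSO, positive control TFP / Reagent: labelled myosin peptide probe, 5 nM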
# rRNA inh HTS: inhibitors of bacterial rRNA selective over humanized ribosomes; E. coli WT GFP vs humanized-ribosome RFP mutants, fluorescence, 24 h; hits give low values; DMSO median 0, no signal -100; GFP signal change (wild-type ribosome), % (no concentration beside the values); hit rate 1.6% among 350,000;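 active = significant combined selectivity score with lowered wild-type GFP, culture density cut under 30%, mutant RFP and density less affected; inactive = any of these conditions unmet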
# * = called active by the depositor; i = inactive; nt = not tested or not shown; [ ] = dose if it differs, or a comment. Compounds with a hit are over-represented: about 2.6% of the library has one in this group of screens.
SMILES,FN deposition inh,miR122 inh,HIV Env fusion,Vif inh,S100A4 MyoIIA,rRNA inh HTS
O=[N+]([O-])c1ccc2nc(SCc3cn4cc(Cl)ccc4n3)[nH]c2c1,-3,nt,112*,0,nt,nt
O=C(CSc1nc(-c2ccco2)cc(C(F)(F)F)n1)Nc1ccc2c(c1)CCC2,nt,7,nt,0,nt,nt
CCN1CCN(c2c(Cl)cccc2NC(=O)c2ccc([N+](=O)[O-])o2)CC1,11,5,7,-1,1,-17*
C[C@@H]1CN([C@@H](C)CO)C(=O)c2cc(NS(C)(=O)=O)ccc2O[C@@H](C)CCCCO[C@H]1CN(C)C(=O)NC1CCCCC1,-9,nt,nt,nt,-65,0
Cc1ccc(NC(=O)c2ccc(NCCCN3CCC(C)CC3)c([N+](=O)[O-])c2)c(C)c1,5,-2,14,-15,-4,-2
CC(C)c1cn(CC[C@@H]2CC[C@H](NS(=O)(=O)c3ccc(Cl)cc3)[C@H](CO)O2)nn1,nt,nt,3[16.7 µM],nt,-20,-5
CCCCOc1ncnc2c1[nH]c1ccc(OCC)cc12,nt,-4,nt,-6,nt,nt
O=C(c1cc[n+]([O-])cc1)N1CCc2c([nH]c3ccccc23)C1c1ccccc1Cl (stereo unspecified),nt,-3,10,-2,-36,-30*
COc1ccc(C(=O)N2CCC(NC(=O)C(Cc3ccccc3OC)NC(C)=O)CC2)cc1 (stereo unspecified),-4,nt,2,3,-1,3
CCOc1ccc(NC(=O)C2C(c3ccccc3)C2(Cl)Cl)cc1 (stereo unspecified),-6,-7,-82,0,-4,-15
CC[C@]12c3[nH]c4ccccc4c3CCN1C(=O)C(CC(=O)NCc1ccco1)C[C@@H]2C(=O)N1CCN(C(=O)C2CC2)CC1 (stereo partly specified),1,-4,-85,nt,0,7
CC(Oc1ccccc1)C(=O)Nc1nnc(S(=O)(=O)Nc2ccccc2)s1 (stereo unspecified),-7,4,-24,4,2,-13*
CN(c1cccc(NC(=O)c2ccc(Cl)c(S(=O)(=O)Nc3ccccc3)c2)c1)S(C)(=O)=O,nt,197*,-32,-18,nt,nt
C[C@H](CO)N1C[C@H](C)[C@H](CN(C)S(=O)(=O)c2ccccc2)Oc2ccc(NC(=O)Cc3ccccc3)cc2CC1=O,nt,16[16.7 µM],92*[16.7 µM],nt,-1,1
C[C@H]1CN([C@@H](C)CO)C(=O)Cc2cc(NC(=O)Cn3cnnn3)ccc2O[C@H]1CN(C)S(=O)(=O)c1ccc(Cl)cc1,-3,-5[16.7 µM],-14[16.7 µM],nt,-1,3
O=C(Cn1ccccc1=O)c1ccc(Cl)cc1,0,nt,3,-10,-3,1
C=CCNC(=O)/C(C#N)=C/c1c(N(Cc2ccccc2)Cc2ccccc2)nc2ccccn2c1=O,-2,36,23,-7,-1,-13
CCCCOCCCNc1ncnc2c1[nH]c1ccccc12,-1,13,88*,-13,nt,nt
CCNC(=O)[C@H]1[C@H](CO)[C@H]2Cn3c(ccc(-c4cncnc4)c3=O)[C@H]2N1C(=O)c1ccccc1F,nt,3[16.7 µM],nt,nt,-4,-1
CCCCN(C)CCNC(=O)c1ccc(Cn2c(=S)[nH]c3ccc(Br)cc3c2=O)cc1,nt,nt,20,18,-8,-53*
COc1ccc(CN(C)C[C@@H]2Oc3ccc(NS(C)(=O)=O)cc3C(=O)N([C@H](C)CO)C[C@@H]2C)cc1,nt,2[16.7 µM],nt,nt,-2,4
CN(C[C@H](Cc1ccccc1)N(C[C@H](Cc1ccccc1)N(CC1(c2ccccc2)CC1)N=O)N=O)N=O,-2,1,98*,-10,-4,9
COc1cc(C2C3=C(COC3=O)Oc3cc4c(cc32)OCO4)cc(OC)c1OC(C)=O (stereo unspecified),-34,101*,37,-6,-2,1
Cc1ccc(CNc2ccc3c(c2)OCO3)cc1,nt,6,nt,63*,nt,nt
COc1ccc2nc(NC(=O)Nc3cccc4ccccc34)sc2c1,9,-1,-19,5,-3,-23*
SMILES,FN deposition inh,miR122 inh,HIV Env fusion,Vif inh,S100A4 MyoIIA,rRNA inh HTS
Nc1ccccc1-c1nnn(CC(=O)Nc2ccc3c(c2)OCCO3)n1,6,-5,-12,6,0,-25*
Cc1c(C(=O)OCc2ccccc2)[nH]c2c1C(=O)CC(c1ccco1)C2 (stereo unspecified),nt,139*,nt,37,nt,nt
CC(C)Nc1ncnc2ccc(Br)cc12,13,nt,55*,-6,1,3
CCC(C)NC(=O)C1CCCN(C(=O)Nc2ccc(F)cc2)C1 (stereo unspecified),-1,2,57*,-1,nt,nt
CN1C(=O)c2cc(NC(=O)C3CCC3)ccc2OC[C@H]2O[C@@H](CC(=O)NCc3ccccc3F)CC[C@@H]21,-9,nt,nt,nt,-1,-3
S=c1nc(-c2ccccc2Cl)n(Cc2cccnc2)c2c1CCCC2,-2,nt,3,-4,-9,-26*
O=C(c1ccccc1)C(O)(Cc1ccccc1)c1ccccc1 (stereo unspecified),-3,168*,10,0,1,-45
CNC[C@@H]1Oc2ccccc2C(=O)N(C)C[C@H]1C,2,nt,nt,nt,nt,1
O=C(N/N=C/c1cc(Br)c(O)c(Br)c1O)c1cccnc1,-1,-4,21,-8,-3,-20*
CCCC#Cc1ccc2c(c1)O[C@@H](CN(C)C(=O)CN(C)C)[C@@H](C)CN([C@@H](C)CO)S2(=O)=O,-12,-5[16.7 µM],-8[16.7 µM],nt,6,-3
CSc1ccc(-c2nc(CN3CCCCC3c3cccnc3)c(C)o2)cc1 (stereo unspecified),-4,3,2,-12,-7,-21*
C[C@H](CO)N1C[C@H](C)[C@H](CN(C)S(=O)(=O)c2ccccc2)Oc2ccc(NC(=O)Cc3cn(C)c4ccccc34)cc2CC1=O,nt,-8[16.7 µM],94*[16.7 µM],nt,-25,2
COc1ccc(-c2cc(N)n(S(=O)(=O)c3c(F)c(F)c(F)c(F)c3F)n2)cc1OC,nt,-6,nt,59*,-2,-3
O=C(NCCc1ccncc1)[C@H]1[C@H](CO)[C@H]2Cn3c(ccc(-c4ccncc4)c3=O)[C@H]2N1C(=O)C1CC1,nt,2[16.7 µM],nt,nt,1,2
COc1ccc(C(C)=O)cc1CC1(C)C(=O)Nc2ccc(OC(F)(F)F)cc21 (stereo unspecified),3,-7,10,5,-14,-50
CC(=O)Nc1ccccc1OCCOc1ccc(Br)cc1,nt,nt,5,-12,-9,-25
O=C(CN(CCc1ccccc1)C(=O)c1csnn1)NC1CCCC1,15,1,14,15,-1,6
O=C(CSc1nnnn1Cc1ccccc1)c1ccccc1F,4,nt,14,5,-2,-28
CCCOc1ccc(-c2c(C(=O)N/N=C/c3ccc(C)cc3)nnn2-c2nonc2N)cc1,0,-2,-8,54*,4,13
N#C[C@H]1[C@H](c2ccccc2C2=CCCCC2)[C@@H](CO)N1S(=O)(=O)c1ccccc1,67*,nt,nt,nt,-2,-36
